Series [1] has as its system NCI-H1703. The series is described as follows: Antiproliferative activity against human NCI-H1703 cells after 72 hrs by MTT assay. The conditions noted are these: NCI-H1703, 72 h. The series is classed as functional, cell-based. A digest of the protocol: (§1)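 Compounds (10 mM DMSO stocks, final DMSO ≤0.1%) added at increasing concentrations in PBS, incubated 72 h at 37 °C. MTT read-out, six repeats per concentration, at least two independent experiments.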
On the technique in general: Formazan colour is commonly taken as a measure of viable cells.

The test system of a further series is NCI-H441. The series is described as follows: Antiproliferative activity against human NCI-H441 cells after 72 hrs by MTT assay. The series is classed as functional, cell-based. The conditions noted are these: NCI-H441, 72 h. A digest of the protocol:
as §1

The nature of series [2]: Antiproliferative activity against human NCI-H1373 cells after 72 hrs by MTT assay. The conditions noted are these: NCI-H1373, 72 h. The series is classed as functional, cell-based. A digest of the protocol:
as §1

Series [3] is described as follows: Antiproliferative activity against human NCI-H1944 cells after 72 hrs by MTT assay. The series is classed as functional, cell-based. The conditions noted are these: NCI-H1944, 72 h. An outline of the steps: as §1
Series [4] concerns NCI-H1703. The series is described as follows: Antitumor activity against human NCI-H1703 cells xenografted in athymic NCr Charles river nu/nu mouse assessed as reduction of tumor growth at 6 umol/kg, iv administered 3 times a week for 3 weeks relative to vehicle treated control. The series is classed as functional, organism-based. An outline of the steps:
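H1703 xenografts (5×10^6 cells s.c., flank) in 7-week-old female athymic NCr-nu/nu mice, treated from tumor size ≥2×2×2 mm. Mice killed 2 h after the last dose; tumors excised and weighed. 13–15 mice/group; Mann-Whitney test against vehicle.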

Series [5] deals with Mus musculus. The series is described as follows: Toxicity in human NCI-H1703 cells xenografted athymic NCr nu/nu Charles river mouse assessed as change in body weight at 6 umol/kg, iv administered 3 times a week for 3 weeks (reference value: 22.5 +/- 0.4g). The series is classed as organism-based. The conditions noted are these: in vivo, 504 h. A general note: A xenograft is tissue or cells of one species grown in another, often human tumour cells in immunodeficient mice.

Series [6] deals with T1, Dual specificity mitogen-activated protein kinase kinase 4 (Homo sapiens) (UniProt P45985).
T1 sequence (whole entry): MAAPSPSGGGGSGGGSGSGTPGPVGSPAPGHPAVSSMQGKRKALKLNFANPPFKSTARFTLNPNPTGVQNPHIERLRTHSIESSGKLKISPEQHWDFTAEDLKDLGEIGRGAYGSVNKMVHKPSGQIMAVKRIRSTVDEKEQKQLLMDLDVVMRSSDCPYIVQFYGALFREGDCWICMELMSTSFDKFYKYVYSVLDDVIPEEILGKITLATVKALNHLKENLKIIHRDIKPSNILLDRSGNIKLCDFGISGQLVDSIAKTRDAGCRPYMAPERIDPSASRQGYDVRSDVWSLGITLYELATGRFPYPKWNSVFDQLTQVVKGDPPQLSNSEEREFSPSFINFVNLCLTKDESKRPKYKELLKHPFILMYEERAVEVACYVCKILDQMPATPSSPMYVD
The series is described as follows: Activation of SEK1 phosphorylation at Thr261 in human NCI-H1703 cells at 1 uM by Western blot analysis. The series is classed as cell-based. A digest of the protocol: (§2)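 Lysates immunoblotted with phospho-specific antibodies against SEK1/MKK4, SAPK/JNK, ATF2 and c-jun. Membranes reprobed for total SAPK/JNK as loading control. Representative blots shown.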

Series [7] in a line: Activation of JNK phosphorylation in human NCI-H1703 cells assessed as ATF2 phosphorylation at Thr71 at 1 uM by Western blot analysis. The series is classed as cell-based. An outline of the steps:
as §2
(In general: Immunoblotting shows a protein as a band on a membrane.)

The nature of series [8]: Activation of JNK phosphorylation in human NCI-H1703 cells assessed as c-jun phosphorylation at Ser63 at 1 uM by Western blot analysis. The series is classed as cell-based. An outline of the steps:
as §2

The nature of series [9]: Activation of JNK phosphorylation in human NCI-H1703 cells assessed as ATF2 phosphorylation at Thr71 at 1 uM pretreated for 30 mins by Western blot analysis in presence of JNK inhibitor 1,9-pyrazoloanthrone. The series is classed as cell-based. An outline of the steps:
(§3)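 Before compound exposure (1 μM), H1703 cells received the JNK inhibitor 1,9-pyrazoloanthrone at 50 μM for 30 min. Phosphorylated JNK, ATF2 and c-jun, and ATF3 protein, then detected by Western blot. Representative blots shown.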

Series [10] can be described thus: Activation of JNK phosphorylation in human NCI-H1703 cells assessed as c-jun phosphorylation at Ser63 at 1 uM pretreated for 30 mins by Western blot analysis in presence of JNK inhibitor 1,9-pyrazoloanthrone. The series is classed as cell-based. An outline of the steps:
as §3

Series [11] is described as follows: Activation of JNK phosphorylation in human NCI-H1703 cells assessed as increase in ATF3 protein level at 1 uM within 2 hrs by Western blot analysis in presence of JNK inhibitor 1,9-pyrozoloanthrone. The series is classed as cell-based. An outline of the steps: as §3
The nature of series [12]: Activation of JNK phosphorylation in human NCI-H1703 cells assessed as increase in ATF3 protein level at 1 uM by Western blot analysis. The series is classed as cell-based.
A short description of series [13]: Activation of JNK phosphorylation in human NCI-H1703 cells assessed as increase in ATF3 mRNA level at 1 uM after 1.5 hrs by quantitative real-time PCR analysis relative to control. The series is classed as cell-based. A digest of the protocol: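 Cells were H1703 treated with compound or DMSO control. Total RNA was isolated and residual genomic DNA removed. ATF3 mRNA was measured by quantitative RT-PCR with β-actin as internal control. Reported as mean ± SE.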

For series [14], the system named is NCI-H1703. The series is described as follows: Induction of apoptosis in human NCI-H1703 cells assessed as PARP cleavage after 1 to 6 hrs by Western blot analysis. The series is classed as functional, cell-based.
Series [15] has as its system NCI-H1703. The series is described as follows: Induction of apoptosis in human NCI-H1703 cells assessed as caspase 3 activation after 1 to 6 hrs by Western blot analysis. The series is classed as functional, cell-based.
Series [16] relates to NCI-H1703. The series is described as follows: Induction of apoptosis in human NCI-H1703 cells assessed as caspase 7 activation after 1 to 6 hrs by Western blot analysis. The series is classed as functional, cell-based.
For series [17], the system named is NCI-H1703. The series is described as follows: Induction of apoptosis in human NCI-H1703 cells assessed as apoptotic cells at 1 uM after 6 hrs by FACS analysis (reference value: 0.05%). The series is classed as functional.
Series [18] has as its system NCI-H1703. The series is described as follows: Upregulation of ATF3 expression in human NCI-H1703 cells at 1 uM pretreated with ATF3 siRNA for 48 hrs before compound challenge measured after 8 hrs by Western blot analysis. The series is classed as functional, cell-based. A digest of the protocol: (§4)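 H1703 cells at 60% confluence transfected with ATF3 siRNA, nonsilencing siRNA or reagent only (mock). After 48 h, cells treated with 1 μM compound or equal-volume DMSO for 8 h, then lysed. Western blots probed for ATF3, cleaved PARP p85 and cleaved caspase-3, with β-actin as loading control.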

Series [19] deals with NCI-H1703. The series is described as follows: Induction of apoptosis in human NCI-H1703 cells assessed as PARP p85 cleavage at 1 uM pretreated with ATF3 siRNA for 48 hrs before compound challenge measured after 8 hrs by Western blot analysis. The series is classed as functional, cell-based. A digest of the protocol: as §4
Series [20] has as its system NCI-H1703. The series is described as follows: Induction of apoptosis in human NCI-H1703 cells assessed as caspase 3 cleavage at 1 uM pretreated with ATF3 siRNA for 48 hrs before compound challenge measured after 8 hrs by Western blot analysis. The series is classed as functional, cell-based. A digest of the protocol: as §4
Series [21] has as its system Mus musculus. The series is described as follows: Induction of JNK phosphorylation in human NCI-H1703 cells xenografted NCr nu/nu Charles river mouse tumor at 6 umol/kg, iv administered 3 times a week for 3 weeks by immunohistochemical analysis. The series is classed as functional, organism-based.
In series [22] the test system is Mus musculus. The series is described as follows: Induction of JNK phosphorylation in human NCI-H1703 cells xenografted NCr nu/nu Charles river mouse tumor assessed as increase in ATF3 protein level at 6 umol/kg, iv administered 3 times a week for 3 weeks by immunohistochemical analysis. The series is classed as functional, organism-based.
Series [23] in a line: Activation of JNK phosphorylation at Thr183 and Tyr185 in human NCI-H1703 cells at 1 uM pretreated for 1 hr measured after 30 mins by Western blot analysis in presence of ROS scavenger tiron.

The structures appear in SMILES notation. Calls of active or inactive are those of the source. No cut-off for these calls is given here.

For the compound `CCOC(=O)N1CCN(/[N+]([O-])=N/Oc2ccc([N+](=O)[O-])cc2[N+](=O)[O-])CC1`, the IC50 was 570 nM in the series on NCI-H1703 [1], 940 nM in the series with NCI-H441, 860 nM in [2] and greater than 10000 nM in series [3]. The “growth inhibition (GI)” value with NCI-H1703 [4] was “Active”. Moreover, the Activity with Mus musculus [5] was 24.9 g; in series [12], “tde”; with NCI-H1703 [17], 14.4%. Also, the outcome (in series [6]; in series [7]; in [8]; in the series on NCI-H1703 [14]; in the series on NCI-H1703 [15]; in the series on NCI-H1703 [16]) was Active. Also, the outcome in the series on Mus musculus [21] and with Mus musculus [22] was Active. Also, the result (in series [9]; in [10]; in series [11]; in the series with NCI-H1703 [18]; in the series on NCI-H1703 [19]; in the series with NCI-H1703 [20]) was inactive. In addition, the outcome in series [23] was inactive. Further, the fold change (FC) in series [13] amounted to 8.

Broadly, the IC50 is the concentration that inhibits the measured activity by half. Higher therefore signals weaker potency in that assay.

(Values after ChEMBL document CHEMBL1914422, “Activation of the c-Jun N-terminal kinase/activating transcription factor 3 (ATF3) pathway characterizes effective arylated diazeniumdiolate-based nitric oxide-releasing anticancer prodrugs” (J Med Chem, 2011).)
